Data set [1] can be described thus: Clearance in Sprague-Dawley rat plasma at 1 mg/kg measured upto 24 hrs by LC-MS/MS analysis. In kind it is ADME, organism-based. The method, boiled down:
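Male Sprague-Dawley rats (275-300 g), carotid-catheterized and acclimated overnight. Dosing was i.v. at 1 mpk (n=2) in 70% saline/20% PEG-400/10% ethanol, or oral at 3 mpk (n=3) as a suspension in 0.5% HPMC/Tween. Plasma drug was measured by LC-MS/MS. Cmax and Tmax were read from individual profiles. t½ came from the terminal log-linear slope and AUC by the linear trapezoidal rule. CL = dose/AUC0-∞, Vdss = CL×MRT, F = dose-normalized AUC po/iv.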

Data set [2] is described as follows: Inhibition of TNFalpha production in LPS induced human Whole blood cell preincubated with compound for 1 hr followed by LPS induction and measured after 4 hrs. In kind it is functional, cell-based. In short, it runs like this: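 Human whole blood was stimulated with LPS 100 ng/ml for 4 h. Plasma TNFα was read by MSD kit. Three separate experiments in duplicate, mean ±S.E.M. IC50 by 4-parameter nonlinear regression.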

The target of data set [3] is T1, MAP kinase-activated protein kinase 2 (Homo sapiens, UniProt P49137). As to the kind of experiment: Binding affinity to recombinant N-terminal truncated MK2 (45 to 371 residues) (unknown origin) expressed in Escherichia coli assessed as dissociation constant measured after 15 mins by surface plasmon resonance spectroscopy analysis. In short, it runs like this: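 SPR on biotinylated MK2 captured on a streptavidin-coated CM5 chip, at 25°C. Running buffer was 10 mM HEPES, 150 mM NaCl, 0.005% P20, flowing at 60 μl/min. Compound at 1-100 nM was injected for 4 min, then dissociation was followed for 15 min. Real-time binding kinetics were recorded.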
For orientation: In SPR one partner is held on a chip, and binding of the other changes the refractive index at the surface.
Target sequence in this assay (P49137 whole entry, the tested form may be a part): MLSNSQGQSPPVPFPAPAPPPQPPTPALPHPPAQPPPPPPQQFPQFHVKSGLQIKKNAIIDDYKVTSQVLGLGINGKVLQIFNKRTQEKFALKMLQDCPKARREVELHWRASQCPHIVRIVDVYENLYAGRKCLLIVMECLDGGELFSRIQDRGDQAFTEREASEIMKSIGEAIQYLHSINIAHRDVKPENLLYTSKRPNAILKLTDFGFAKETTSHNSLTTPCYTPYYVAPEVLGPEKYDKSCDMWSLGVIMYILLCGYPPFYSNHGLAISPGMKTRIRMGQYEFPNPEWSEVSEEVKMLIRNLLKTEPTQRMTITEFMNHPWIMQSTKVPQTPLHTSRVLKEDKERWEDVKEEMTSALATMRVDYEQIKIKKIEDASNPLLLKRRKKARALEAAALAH

Data set [4] can be described thus: Unbound plasma concentration in po dosed LPS-induced Lewis rat model at ED80 concentration measured after 5.5 hrs of initial dose by LC-MS/MS analysis. In kind it is ADME, organism-based. The note with it: in vivo. In short, it runs like this: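 Male Lewis rats (225-250 g, 5 per group) were fasted 18 h, then dosed orally at 0.2-60 mg/kg as a suspension in 0.5% methylcellulose/0.025% Tween 20. LPS 1 mg/kg was given i.v. 4 h later. Blood was taken by cardiac puncture 90 min after LPS. Serum TNFα was read by ELISA and drug by LC-MS/MS, three independent experiments. 4-parameter fit. Unbound values were corrected with measured rat plasma protein binding.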

The target of data set [5] is T1, MAP kinase-activated protein kinase 2.
Target sequence in this assay (P49137 whole entry, looked up, the tested form may be a part): as the sequence (P49137 whole entry, the tested form may be a part) above
Data set [6] in a line: Inhibition of recombinant 6 his tagged N/C-terminal MSK1 (367 to 802 residues)/MSK2 (351 to 772 residues) (unknown origin) expressed in baculovirus infected Sf9 insect cells using KKKALSRQLSVAA as substrate incubated for 1 hr followed by substrate addition in presence of ATP. Details: species or system Homo sapiens. The method, boiled down:
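MAPKAP family kinases were activated by p38α (1:50 molar, 250 μM ATP, 1 h, 30°C). Assays ran in 20 mM HEPES pH 7.5, 10 mM MgCl2, 1 mM DTT, 0.01% BSA, 0.0005% Tween-20, at MgATP fixed at each enzyme's Km(app). The 33P-labelled product peptide was separated by ion exchange. Duplicate experiments. MSK1 (367-802) and MSK2 (351-772) were N-terminal 6xHis constructs from Sf9 cells.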

Data set [7] is described as follows: Plasma protein binding in rat. In kind it is ADME, cell-free. The method, boiled down: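 Binding to rat and human plasma was measured in vitro by ultracentrifugation.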
Data set [8] can be described thus: Antiinflammatory activity in human Whole blood cell assessed as inhibition of LPS induced IL-6 production preincubated for 1 hr followed by LPS stimulation and measured after 16 hrs by MSD analysis. In kind it is functional, cell-based. The method, boiled down: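 Human whole blood was stimulated ex vivo with LPS 100 ng/ml. Plasma cytokines were read by MSD 4-plex: TNFα at 4 h; IL-1β, IL-6 and IL-8 at 16 h. Data are means ±S.E.M. of two independent experiments in duplicate, three donors. IC50 by 4-parameter nonlinear regression.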

A short description of data set [9]: Antiinflammatory activity in human PBMC cells assessed as inhibition of LPS induced TNF alpha production preincubated for 1 hr followed by LPS stimulation and measured after 16 hrs by MSD analysis. In kind it is functional, cell-based.
The nature of data set [10]: Antiinflammatory activity in human PBMC cells assessed as inhibition of LPS induced IL-6 production preincubated for 1 hr followed by LPS stimulation and measured after 16 hrs by MSD analysis. In kind it is functional, cell-based. In short, it runs like this:
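Human PBMCs were pretreated with compound for 1 h (<1% DMSO final), then stimulated with LPS 100 ng/ml at 37°C. Cytokines in culture media were read by MSD 4-plex: TNFα at 4 h; IL-1β, IL-6 and IL-8 at 16 h. Data are means ±S.E.M. of two independent experiments in duplicate, three donors. IC50 by 4-parameter nonlinear regression.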

In data set [1], `Cc1ccc(-c2ccc3c(ccc4sc5c(c43)NC[C@@H](C)NC5=O)n2)cn1` showed a clearance of 10.3 mL/min/kg. Moreover, the IC50 in data set [2] is 1970 nM; in data set [6], more than 1000 nM; in data set [8], 10300 nM; in data set [9], 214 nM; in data set [10], 1400 nM. Moreover, the equilibrium dissociation constant (Kd) in [3] is 5.9 nM. In data set [4], this compound returned a Cp(f) of 340 nM. In data set [5], this compound displayed a T1/2 of 2.43 min. In addition, the PPB in [7] came to 92.1%.

In general, clearance refers to a measure of how efficiently the substance is removed, as volume per time. Lower therefore signals a low capacity for elimination. The IC50 is the point on the concentration scale where inhibition reaches its midpoint. Usually Kd stands for a measure of binding affinity in units of concentration.

The values above are taken from ChEMBL document CHEMBL5678801, “A benzothiophene inhibitor of mitogen-activated protein kinase-activated protein kinase 2 inhibits tumor necrosis factor alpha production and has oral anti-inflammatory efficacy in acute and chronic models of inflammation” (J Pharmacol Exp Ther, 2010).
